Source: ChEMBL document CHEMBL3286337, “Synthesis, biological evaluation and structure-activity relationships of new phthalazinedione derivatives with vasorelaxant activity” (Eur J Med Chem, 2014)
Activity calls are given as the source filed them. The calls are words filed in the database; no cut-off is given here.

Columns and labels:
Aorta [1] = assay: Vasorelaxant activity in Wistar rat endothelium-intact thoracic aortic rings assessed as inhibition of phenylephrine-induced contraction; type: functional, tissue-based
Aorta [2] = assay: Vasorelaxant activity in Wistar rat endothelium-denuded thoracic aortic rings assessed as inhibition of phenylephrine-induced contraction; type: functional, tissue-based
Aorta [3] = assay: Vasorelaxant activity in Wistar rat endothelium-intact thoracic aortic rings assessed as inhibition of phenylephrine-induced contraction at 200 uM; type: functional
Aorta [4] = assay: Vasorelaxant activity in Wistar rat endothelium-denuded thoracic aortic rings assessed as inhibition of phenylephrine-induced contraction at 200 uM; type: functional, tissue-based
[5] = Cytotoxicity against rat A7r5 cells assessed as reduction of cell viability at 50 uM after 24 hrs by MTT assay; type: cell-based; settings: a7r5, 24 h
How it was run: (§1)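 A7r5 embryonic rat aorta smooth muscle cells seeded at 20 × 10^3/cm^2 and incubated overnight. Compounds added with DMSO (1%) for 24 h; untreated cells served as negative control. MTT solution (5 mg/ml in PBS) added, 2 h at 37 C, absorbance read at 540 nm. Viability = A(treatment)/A(negative control) × 100%. Mean ± S.E.M of at least 5 experiments.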

[6] = Cytotoxicity against rat A7r5 cells assessed as reduction of cell viability at 25 uM after 24 hrs by MTT assay; type: cell-based; settings: a7r5, 24 h; how it was run: as §1
Aorta [7] = assay: Vasorelaxant activity in Wistar rat endothelium-denuded thoracic aortic rings assessed as inhibition of phenylephrine-induced contraction relative to endothelium-intact thoracic aortic rings in presence of 1 uM of acetylcholine; type: functional

For Cn1c(=O)c2c(Cl)cccc2c(=O)n1CCCN=[N+]=[N-], the EC50 (Aorta [1]) was 2.33 µM and the EC50 (Aorta [2]) was 11.7 µM.
Work on Cn1c(=O)c2cccc(Cl)c2c(=O)n1CCCBr yielded an EC50 (Aorta [1]) of 3.36 µM and an EC50 (Aorta [2]) of 6.71 µM.
CN1C(=O)CN=C(c2ccccc2)c2cc(Cl)ccc21 [DIAZEPAM] showed an EC50 (Aorta [1]) of 69 µM and an EC50 (Aorta [2]) of 77.2 µM.
In the case of Cn1c(=O)c2ccccc2c(=O)n1CCNC(=O)OC(C)(C)C, the EC50 (Aorta [1]) is reported as 2.44 µM and the EC50 (Aorta [2]) is reported as 14.6 µM.
With Cn1[nH]c(=O)c2c(Cl)cccc2c1=O the inhibition (Aorta [3]) was “inactive” and the inhibition (Aorta [4]) was “inactive”.
With Cn1c(=O)c2ccccc2c(=O)n1CCCN the inhibition at 200 µM (Aorta [3]) was 50% and the inhibition (Aorta [4]) was “inactive”.
For Cn1c(=O)c2cccc(Cl)c2c(=O)n1CCCN, the EC50 (Aorta [1]) was 44.7 µM and the inhibition (Aorta [4]) was “inactive”.
For Cn1c(=O)c2ccccc2c(=O)n1CCBr, the EC50 (Aorta [1]) was 1.7 µM and the EC50 (Aorta [2]) was 8.46 µM.
In the case of Nc1cc(-c2ccncc2)c[nH]c1=O [INAMRINONE], the EC50 (Aorta [1]) is reported as 17 µM and the EC50 (Aorta [2]) is reported as 28 µM.
For Cn1c(=O)c2c(Cl)cccc2c(=O)n1CCN, the EC50 (Aorta [1]) was 48.7 µM and the inhibition (Aorta [4]) was “inactive”.
For Cn1c(=O)c2cccc(Cl)c2c(=O)n1CCNC(=O)OC(C)(C)C, the EC50 (Aorta [1]) was 3.45 µM, the EC50 (Aorta [2]) was 13.3 µM and the Activity [5] was “Toxic”. The Activity [6] was “Non-toxic”.
In the case of Cn1c(=O)c2ccccc2c(=O)n1CCN=[N+]=[N-], the EC50 (Aorta [1]) is reported as 10 µM and the EC50 (Aorta [2]) is reported as 15.9 µM.
For Cn1c(=O)c2cccc(Cl)c2c(=O)n1CCCN=[N+]=[N-], the EC50 (Aorta [1]) was 4.31 µM, the EC50 (Aorta [2]) was 7.44 µM and the Activity [5] was “Toxic”. For the same compound, the Activity [6] was “Non-toxic”.
With Cn1[nH]c(=O)c2ccccc2c1=O the inhibition (Aorta [3]) was “inactive” and the inhibition (Aorta [4]) was “inactive”.
For Cn1c(=O)c2c(Cl)cccc2c(=O)n1CCCN, the EC50 (Aorta [1]) was 8.51 µM, the EC50 (Aorta [2]) was 30.2 µM and the “inhibition (INH)” value (Aorta [7]) was 53.6%.
Cn1c(=O)c2ccccc2c(=O)n1CCCN=[N+]=[N-] showed an EC50 (Aorta [1]) of 2.35 µM and an EC50 (Aorta [2]) of 3.71 µM.
For Cn1c(=O)c2c(Cl)cccc2c(=O)n1CCN=[N+]=[N-], the EC50 (Aorta [1]) was 4.12 µM and the EC50 (Aorta [2]) was 13.1 µM.
With Cn1c(=O)c2c(Cl)cccc2c(=O)n1CCBr the EC50 (Aorta [1]) was 7.35 µM and the EC50 (Aorta [2]) was 32.5 µM.
Compound Cn1c(=O)c2cccc(Cl)c2c(=O)n1CCBr has an EC50 (Aorta [1]) of 7.95 µM and an EC50 (Aorta [2]) of 20.2 µM.
For Cn1c(=O)c2ccccc2c(=O)n1CCN, the inhibition at 200 µM (Aorta [3]) was 50% and the inhibition (Aorta [4]) was “inactive”.
For Cn1c(=O)c2c(Cl)cccc2c(=O)n1CCCNC(=O)OC(C)(C)C, the EC50 (Aorta [1]) was 2.15 µM, the EC50 (Aorta [2]) was 4.85 µM and the Activity [5] was “Toxic”. For the same compound, the Activity [6] was “Non-toxic”.
In the case of Cn1c(=O)c2ccccc2c(=O)n1CCCBr, the EC50 (Aorta [1]) is reported as 3.1 µM and the EC50 (Aorta [2]) is reported as 15.5 µM.
For Cn1c(=O)c2c(Cl)cccc2c(=O)n1CCNC(=O)OC(C)(C)C, the EC50 (Aorta [1]) was 2.53 µM, the EC50 (Aorta [2]) was 5.57 µM and the Activity [5] was “Toxic”. The Activity [6] was “Non-toxic”.
With Cn1c(=O)c2cccc(Cl)c2c(=O)n1CCN the inhibition at 200 µM (Aorta [3]) was 50% and the inhibition (Aorta [4]) was “inactive”.
For Cn1c(=O)c2cccc(Cl)c2c(=O)n1CCCNC(=O)OC(C)(C)C, the EC50 (Aorta [1]) was 4.78 µM, the EC50 (Aorta [2]) was 18.2 µM and the Activity [5] was “Toxic”. For the same compound, the Activity [6] was “Non-toxic”.
Compound Cn1c(=O)c2c(Cl)cccc2c(=O)n1CCCBr has an EC50 (Aorta [1]) of 6.61 µM and an EC50 (Aorta [2]) of 27.2 µM.
Compound NNc1nncc2ccccc12 [HYDRALAZINE] has an EC50 (Aorta [1]) of 1180 µM and an EC50 (Aorta [2]) of 1320 µM.
For Cn1[nH]c(=O)c2cccc(Cl)c2c1=O, the inhibition (Aorta [3]) was “inactive” and the inhibition (Aorta [4]) was “inactive”.
Compound Cn1c(=O)c2cccc(Cl)c2c(=O)n1CCN=[N+]=[N-] has an EC50 (Aorta [1]) of 6.35 µM and an EC50 (Aorta [2]) of 13.2 µM.
Work on Cn1c(=O)c2ccccc2c(=O)n1CCCNC(=O)OC(C)(C)C yielded an EC50 (Aorta [1]) of 3.96 µM and an EC50 (Aorta [2]) of 23.6 µM.
